Test results taken from ChEMBL document CHEMBL1124054, “Synthesis and biological activity of ketomethylene-containing nonapeptide analogues of snake venom angiotensin converting enzyme inhibitors” (J Med Chem, 1988).
Each block holds one compound with its values, some of them ahead of it. Starred links: 1 amine or outer side, 2 acyl side, 3 side chain; linkers in the order of their positions; H or OH if unused. Non-standard residues stand in square brackets, D forms with d. Residues, ends and D or L forms follow the SMILES beside them. *: point of attachment. X3 = O=C1CCN([*:1])[C@H]1C(=O)[*:2]; Cyclobutanecarbonyl = O=C(C1CCC1)*; pGlu = O=C1CC[C@@H](C(=O)O)N1; Nle = CCCC[C@H](N)C(=O)O

How the values were obtained:
[1] = target: T1, Angiotensin-converting enzyme (Rattus norvegicus, UniProt P47820); assay: Inhibition of Angiotensin I converting enzyme in normotensive rat; assay type: functional; settings: read-out: I50 (converted)
T1 sequence (P47820 whole entry): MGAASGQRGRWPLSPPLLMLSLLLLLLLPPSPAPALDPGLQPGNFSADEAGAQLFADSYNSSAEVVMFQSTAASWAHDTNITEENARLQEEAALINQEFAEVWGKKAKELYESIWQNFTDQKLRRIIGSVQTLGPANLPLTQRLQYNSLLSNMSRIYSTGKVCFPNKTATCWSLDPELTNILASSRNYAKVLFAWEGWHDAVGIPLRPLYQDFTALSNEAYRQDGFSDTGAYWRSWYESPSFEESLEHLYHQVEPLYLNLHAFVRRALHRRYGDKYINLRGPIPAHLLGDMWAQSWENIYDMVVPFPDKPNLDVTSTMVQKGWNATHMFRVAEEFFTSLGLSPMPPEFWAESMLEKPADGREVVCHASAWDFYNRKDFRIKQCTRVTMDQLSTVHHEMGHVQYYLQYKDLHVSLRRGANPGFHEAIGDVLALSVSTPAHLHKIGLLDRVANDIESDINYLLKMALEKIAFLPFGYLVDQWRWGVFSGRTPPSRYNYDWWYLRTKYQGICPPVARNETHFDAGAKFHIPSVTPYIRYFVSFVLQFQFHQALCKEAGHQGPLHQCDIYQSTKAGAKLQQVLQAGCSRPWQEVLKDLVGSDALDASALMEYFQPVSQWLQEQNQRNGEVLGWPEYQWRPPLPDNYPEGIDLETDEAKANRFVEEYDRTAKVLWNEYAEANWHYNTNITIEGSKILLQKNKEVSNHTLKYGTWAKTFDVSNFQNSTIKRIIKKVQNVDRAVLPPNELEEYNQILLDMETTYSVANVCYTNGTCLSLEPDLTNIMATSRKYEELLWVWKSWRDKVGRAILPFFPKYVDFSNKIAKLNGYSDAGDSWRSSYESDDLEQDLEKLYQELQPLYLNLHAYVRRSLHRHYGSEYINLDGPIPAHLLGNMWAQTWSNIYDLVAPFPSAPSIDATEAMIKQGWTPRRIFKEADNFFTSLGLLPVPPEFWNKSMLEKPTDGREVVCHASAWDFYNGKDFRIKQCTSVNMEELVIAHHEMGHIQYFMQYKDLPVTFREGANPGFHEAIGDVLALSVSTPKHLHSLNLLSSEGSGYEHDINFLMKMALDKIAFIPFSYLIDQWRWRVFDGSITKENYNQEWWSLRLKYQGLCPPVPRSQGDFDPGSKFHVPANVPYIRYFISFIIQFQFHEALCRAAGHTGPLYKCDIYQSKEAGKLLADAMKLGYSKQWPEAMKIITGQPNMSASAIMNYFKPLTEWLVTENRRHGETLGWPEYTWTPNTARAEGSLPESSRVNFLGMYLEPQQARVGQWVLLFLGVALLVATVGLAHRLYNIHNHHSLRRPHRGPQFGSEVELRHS

[2] = target: Angiotensin-converting enzyme (Oryctolagus cuniculus) (UniProt P12822); assay: Inhibition of Angiotensin I converting enzyme from rabbit lung; settings: read-out: I50
chymotrypsin = assay: Time required for 50% degradation by chymotrypsin; assay type: ADME; settings: read-out: Time (converted)
In short: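 Peptide (0.5–1.0 μmol) in 0.1 M Tris, pH 7.8, stirred at room temperature with chymotrypsin (37 units dissolved in 50 mL cold 0.001 N HCl; 0.050 mL per μmol peptide). Degradation followed over time by TLC.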

Rattus norvegicus [3] = species on record: Rattus norvegicus; assay: Time required for 100% degradation in rat stomach homogenate; assay type: ADME
In short: (§1)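 Peptide, partially neutralized with 0.1 N HCl, incubated at 37 °C with 150 mg rat stomach homogenate. Breakdown monitored by TLC.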

[4] = Time required for 100% degradation by trypsin; assay type: ADME
trypsin = assay: Time required for 50% degradation by trypsin; assay type: ADME; settings: read-out: Time
Rattus norvegicus [5] = species on record: Rattus norvegicus; assay: Time required for 100% degradation in rat intestinal homogenate; assay type: ADME
In short: (§2)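 Rat small intestine was taken immediately after sacrifice and minced in Krebs Ringer (10 mL/g). Peptide (0.2–0.5 μmol) mixed with homogenate (1.0 mL per μmol), shaken at 37 °C. Degradation followed by TLC.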

[6] = Time required for 50% degradation in rat stomach homogenate; assay type: ADME; settings: read-out: Time (converted); in short: as §1
[7] = Time required for 50% degradation in rat intestinal homogenate; assay type: ADME; settings: read-out: Time (converted); in short: as §2
[8] = Time required for degradation by pepsin (none); assay type: ADME

SMILES: C[C@H](NC(=O)[C@H](Cc1ccccc1)NC(=O)[C@H](CCCCN)NC(=O)[C@@H]1NCCC1=O)C(=O)N1CCC[C@H]1C(=O)O (H-[X3]KFAP-OH)
IC50 [1]: 87.3 nM

SMILES: C[C@H](NC(=O)[C@H](Cc1ccccc1)NC(=O)[C@H](CCCCN)NC(=O)C1CCC1)C(=O)N1CCC[C@H]1C(=O)O (Cyclobutanecarbonyl-KFAP-OH)
IC50 [2]: 40 nM

SMILES: NCCCC[C@H](NC(=O)[C@@H]1CCC(=O)N1)C(=O)N[C@@H](Cc1ccccc1)C(=O)NCC(=O)N1CCC[C@H]1C(=O)O ([pGlu]KFGP-OH)
IC50 [1]: 179 nM

SMILES: CCCC[C@H](NC(=O)[C@@H]1CCC(=O)N1)C(=O)N[C@@H](Cc1ccccc1)C(=O)N[C@@H](C)C(=O)N1CCC[C@H]1C(=O)O ([pGlu][Nle]FAP-OH)
IC50 [1]: 359 nM

IC50 [2]: 1100 nM
SMILES: CC[C@H](C)[C@H](NC(=O)[C@H](CCC(N)=O)NC(=O)[C@@H]1CCCN1C(=O)[C@H](CCCNC(=N)N)NC(=O)[C@@H]1CCCN1C(=O)[C@H](Cc1c[nH]c2ccccc12)NC(=O)[C@@H]1CCC(=O)N1)C(=O)N1CCC[C@H]1C(=O)N1CCC[C@H]1C(=O)O [TEPROTIDE]

SMILES: CC[C@H](C)[C@H](NC(=O)[C@H](CCC(N)=O)NC(=O)[C@@H]1CCCN1C(=O)CNC(=O)[C@@H]1CCCN1C(=O)[C@H](Cc1c[nH]c2ccccc12)NC(=O)[C@@H]1CCC(=O)N1)C(=O)N1CCC[C@H]1C(=O)N1CCC[C@H]1C(=O)O ([pGlu]WPGPQIPP-OH)
IC50 [2]: 1900 nM

half-life (chymotrypsin): 1320 min
Time (Rattus norvegicus [3]): 5 h
Time [4]: 20 min
half-life (trypsin): < 5 min
Time (Rattus norvegicus [5]): 40 min
half-life [6]: > 60 min
half-life [7]: 20 min
Time [8]: 24 h
IC50 [2]: 340 nM
SMILES: NCCCC[C@H](NC(=O)[C@@H]1CCCN1C(=O)CNC(=O)[C@@H]1CCCN1C(=O)[C@H](Cc1ccc(O)cc1)NC(=O)C1CCC1)C(=O)N[C@@H](Cc1ccccc1)C(=O)NCC(=O)N1CCC[C@H]1C(=O)O (Cyclobutanecarbonyl-YPGPKFGP-OH)
